Experimental data: paper PMC3040411 (Bioorganic & medicinal chemistry letters, 2010)

Legend:
[1] = target: LPA5 (Homo sapiens, UniProt Q9H1C0); assay: LPA5-mediated calcium mobilization in B103 cells stably expressing LPA5; assay type: cell-based; conditions: concentrations above 1 μM, p < 0.05
[2] = target: Recombinant ATX (Homo sapiens, UniProt Q13822); assay type: biochemical; conditions: for Mechanism of ATX inhibition: assigned by lowest averaged percent residuals of curve fitting
Outline: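 Recombinant autotaxin ([…]) with test compound at various concentrations, in pH 8.0 Tris-HCl 50 mM buffer with NaCl 140 mM, KCl 3 mM, MgCl2 and CaCl2 1 mM each, and fatty-acid-free BSA 15 μM; LPA 18:1 as positive control. Fluorescence (ex 485/em 538 nm) read at start and after 2 h, 37 °C; activity as percent of vehicle, triplicate wells. For mechanism, FS-3 varied 0.3–20 μM at three inhibitor levels; competitive, uncompetitive, mixed and non-competitive models fitted simultaneously to give Ki.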

[3] = system: LPA1 GPCR; conditions: cited from earlier work
[4] = system: LPA2 GPCR; conditions: cited from earlier work

LPA5, sequence (Q9H1C0 whole entry, species assumed): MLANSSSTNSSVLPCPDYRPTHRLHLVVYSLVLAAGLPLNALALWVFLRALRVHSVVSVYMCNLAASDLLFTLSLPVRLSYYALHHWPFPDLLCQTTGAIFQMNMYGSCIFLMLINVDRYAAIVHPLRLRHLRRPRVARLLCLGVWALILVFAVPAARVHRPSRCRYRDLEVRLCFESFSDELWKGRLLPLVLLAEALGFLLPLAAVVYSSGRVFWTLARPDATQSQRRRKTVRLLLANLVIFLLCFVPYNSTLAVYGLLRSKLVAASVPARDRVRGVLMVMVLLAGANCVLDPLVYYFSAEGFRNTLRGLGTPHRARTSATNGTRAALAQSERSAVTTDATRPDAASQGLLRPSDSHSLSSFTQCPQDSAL

Compound | Efficacy for LPA5-mediated calcium mobilization compared with R-3-CCPA [1] | Mechanism of ATX inhibition [2] | Potency in ATX inhibition relative to S-3-CCPA ([2]; FS-3 1 μM, 2 hours at 37 °C) | LPA1 GPCR activation [3] | LPA2 GPCR activation [4]
CCCCCCCCCCCCCCCCCC(=O)OC[C@@H]1CCP(=O)([O-])O1.[Na+] [S-3-CCPA] | significantly higher | mixed mode | – | – | –
CCCCCCCCCCCCCCCCCC(=O)OC[C@H]1CCP(=O)([O-])O1.[Na+] [R-3-CCPA] | – | mixed mode | approximately 2 fold | – | –
1-acyl-2,3-glycerophosphate [CPA] | – | – | – | weak agonist | weak agonist
